This note sets out measurements from ChEMBL document CHEMBL4011642, “Potent, Selective, and Cell Active Protein Arginine Methyltransferase 5 (PRMT5) Inhibitor Developed by Structure-Based Virtual Screening and Hit Optimization” (J Med Chem, 2017).

Activity calls are given as the source filed them. The calls are words filed in the database; no cut-off is given here.

The IC50 is the concentration needed to halve the response being measured. In general, EC50 refers to the concentration that produces a half-maximal response.

Series [1] concerns the target T1, PRMT5/MEP50 complex (Homo sapiens, UniProt O14744). Put plainly: Inhibition of recombinant human N-terminal FLAG-tagged PRMT5 (2 to end residues) /human N-terminal His-tagged MEP50 (2 to end residues) expressed in HEK293F cells using histone H4 as substrate preincubated for 15 mins followed by substrate/S-adenosyl methionine addition measured after 60 mins by alpha LISA assay. Set-up: species or system HEK293.

Series [2] concerns the target T2, PRMT5/MEP50 complex (Homo sapiens) (UniProt O14744+Q9BQA1). The experiment in a line: Competitive inhibition of recombinant human N-terminal FLAG-tagged PRMT5 (2 to end residues) /human N-terminal His-tagged MEP50 (2 to end residues) expressed in HEK293F cells using peptide substrate preincubated for 15 mins followed by substrate/[3H]-SAM addition measured after 60 mins under varying concentration of peptide. Type of series: cell-based. In a few lines: (§1)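 Mechanism study in modified Tris buffer. PRMT5/MEP50 preincubated 15 min at RT with serially diluted compound (1% DMSO final), then peptide added and reaction started with [3H]-SAM. For the SAM study, [3H]-SAM was set at 7 concentrations with fixed peptide. For the peptide study, peptide was set at 7 concentrations with fixed SAM. Run 60 min at RT, stopped with cold SAM, Flashplate capture, MicroBeta counting.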

Series [3] deals with T2, PRMT5/MEP50 complex (Homo sapiens). The experiment in a line: Uncompetitive inhibition of recombinant human N-terminal FLAG-tagged PRMT5 (2 to end residues) /human N-terminal His-tagged MEP50 (2 to end residues) expressed in HEK293F cells using peptide substrate preincubated for 15 mins followed by substrate/[3H]-SAM addition measured after 60 mins under varying concentration of SAM. It is filed as cell-based. In a few lines: as §1

Series [4] concerns the target T1, PRMT5/MEP50 complex. The experiment in a line: Inhibition of recombinant human N-terminal FLAG-tagged PRMT5 (2 to end residues)/human N-terminal His-tagged MEP50 (2 to end residues) expressed in HEK293F cells using histone H4 as substrate in presence of [3H]-SAM after 60 mins by chemiluminescent assay. Type of series: cell-based, HEK293. As to conditions: in the assay text read “radioactive methylation assay” for “chemiluminescent assay”. The method, boiled down: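 PRMT5/MEP50 complex in modified Tris buffer with 3-fold diluted compound (1% DMSO final) preincubated 15 min at RT. Substrate added and reaction started with [3H]-SAM; 60 min at RT, stopped with cold SAM. Transferred to Flashplate, washed, counted on MicroBeta.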

The test system of another series is HUVEC. Put plainly: Cytotoxicity against human HUVEC assessed as cell growth inhibition after 8 days by Cell Titer-Glo assay. The note with it: 192 h. Type of series: cell-based. The method, boiled down:
(§2)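 Normal cells (HUVEC from ATCC; RCTEC) grown in RPMI1640 with 10% FBS and 1% penicillin/streptomycin, 5% CO2, 37 °C. Seeded at 0.5–1 × 10^5 cells/well; compound (0–100 μM) added after 6 h. Cells counted and replated with fresh medium and compound every 4 days over 8 days. Viability by CellTiter-Glo luminescence; concentration–response curves fitted at each time point.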

Series [5] relates to MV4-11. Put plainly: Cytotoxicity against human MV411 cells assessed as cell growth inhibition after 12 days by Cell Titer-Glo assay. The note with it: MV4-11, 288 h.
The subject of a further series is JeKo-1. Put plainly: Cytotoxicity against human JeKo1 cells assessed as cell growth inhibition after 12 days by Cell Titer-Glo assay. It is filed as functional, cell-based. The note with it: JeKo-1, 288 h. The method, boiled down: (§3)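 Cancer lines grown in RPMI1640 with 10% FBS and 1% penicillin/streptomycin, 5% CO2, 37 °C. Seeded at 0.5–1 × 10^5 cells/well; compound (0–100 μM) added after 6 h. Counted and replated at equal numbers with fresh medium and compound every 4 days, up to 12 days. Viable cells by CellTiter-Glo luminescence; concentration–response curves fitted at each time point.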
(In general: In ATP-based viability assays light output follows the ATP content of the culture.)

The test system of a further series is Z-138. Put plainly: Cytotoxicity against human Z138 cells assessed as cell growth inhibition after 12 days by Cell Titer-Glo assay. Type of series: functional, cell-based. The note with it: Z-138, 288 h. In a few lines: as §3
The nature of series [6]: Cytotoxicity against human RCTEC assessed as cell growth inhibition after 8 days by Cell Titer-Glo assay. It is filed as cell-based. The note with it: 192 h. The method, boiled down:
as §2

Series [7] deals with MV4-11. Put plainly: Cytotoxicity against human MV411 cells assessed as cell growth inhibition after 4 days by Cell Titer-Glo assay. It is filed as functional, cell-based. As to conditions: MV4-11, 96 h. In a few lines: as §3
The test system of series [8] is MV4-11. The experiment in a line: Cytotoxicity against human MV411 cells assessed as cell growth inhibition after 8 days by Cell Titer-Glo assay. It is filed as functional, cell-based. The note with it: MV4-11, 192 h. In a few lines: as §3
Series [9] concerns the target Protein arginine N-methyltransferase 5 (Homo sapiens) (UniProt O14744). The experiment in a line: Inhibition of PRMT5 in human MV411 cells assessed as downregulation of SmD3 after 6 days by Western blot analysis. Type of series: cell-based. In a few lines:
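MV4-11 cells treated with compound over a 0–20 μM titration for 6 days. Whole-cell lysates run on 4–12% SDS-PAGE, transferred to nitrocellulose, blocked in 5% milk. Probed overnight at 4 °C with anti-symmetric dimethylarginine (SDMA) and GAPDH antibodies, then HRP secondary. SmD3-colocalizing band assessed.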
A general note: A western blot detects proteins with antibodies after separation by electrophoresis.

Series [10] deals with T2, PRMT5/MEP50 complex (Homo sapiens). The experiment in a line: Competitive inhibition of recombinant human N-terminal FLAG-tagged PRMT5 (2 to end residues) /human N-terminal His-tagged MEP50 (2 to end residues) expressed in HEK293F cells using peptide substrate preincubated for 15 mins followed by substrate/[3H]-SAM addition measured after 60 mins under varying concentration of SAM. Type of series: cell-based. In a few lines:
as §1

Series [11] has the same target. Put plainly: Non-competitive inhibition of recombinant human N-terminal FLAG-tagged PRMT5 (2 to end residues) /human N-terminal His-tagged MEP50 (2 to end residues) expressed in HEK293F cells using peptide substrate preincubated for 15 mins followed by substrate/[3H]-SAM addition measured after 60 mins under varying concentration of peptide. It is filed as cell-based. In a few lines:
as §1

The test system of another series is KOPN-8. The experiment in a line: Cytotoxicity against human KOPN8 cells assessed as cell growth inhibition after 12 days by Cell Titer-Glo assay. As to conditions: KOPN-8, 288 h.

T1 sequence (O14744 whole entry): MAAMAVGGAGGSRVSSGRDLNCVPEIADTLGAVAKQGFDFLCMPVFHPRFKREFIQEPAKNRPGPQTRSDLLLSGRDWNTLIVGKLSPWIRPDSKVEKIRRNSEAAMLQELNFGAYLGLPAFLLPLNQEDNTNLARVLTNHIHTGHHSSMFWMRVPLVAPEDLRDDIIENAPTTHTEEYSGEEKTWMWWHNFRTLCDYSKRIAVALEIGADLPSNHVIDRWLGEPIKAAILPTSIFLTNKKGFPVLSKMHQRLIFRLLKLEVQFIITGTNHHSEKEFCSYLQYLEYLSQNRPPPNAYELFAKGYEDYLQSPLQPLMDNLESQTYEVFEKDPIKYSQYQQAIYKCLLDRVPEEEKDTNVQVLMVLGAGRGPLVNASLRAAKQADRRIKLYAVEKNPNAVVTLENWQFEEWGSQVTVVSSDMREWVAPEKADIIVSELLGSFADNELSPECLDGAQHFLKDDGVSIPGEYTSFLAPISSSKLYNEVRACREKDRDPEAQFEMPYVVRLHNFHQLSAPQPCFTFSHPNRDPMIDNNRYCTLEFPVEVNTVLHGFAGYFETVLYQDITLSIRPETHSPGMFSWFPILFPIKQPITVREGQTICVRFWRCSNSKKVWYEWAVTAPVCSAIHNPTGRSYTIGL
T1 sequence (Q9BQA1 whole entry, further chain): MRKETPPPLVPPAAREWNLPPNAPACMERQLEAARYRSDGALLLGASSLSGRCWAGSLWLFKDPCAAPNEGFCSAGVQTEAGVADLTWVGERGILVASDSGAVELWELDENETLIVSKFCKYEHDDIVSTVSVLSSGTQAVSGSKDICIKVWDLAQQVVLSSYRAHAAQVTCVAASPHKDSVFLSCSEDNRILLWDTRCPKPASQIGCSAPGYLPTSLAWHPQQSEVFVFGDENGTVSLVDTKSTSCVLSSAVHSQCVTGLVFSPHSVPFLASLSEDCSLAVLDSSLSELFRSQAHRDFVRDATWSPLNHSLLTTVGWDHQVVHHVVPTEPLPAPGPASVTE
Chain of Protein arginine N-methyltransferase 5 (Homo sapiens) (O14744 whole entry): as the sequence (O14744 whole entry) above

In the case of `COC(=O)c1ccc(NC(=O)CSc2nc3cc(OC)ccc3[nH]2)cc1`, the half-inhibitory concentration (IC50) on PRMT5/MEP50 complex [1] was more than 100 µM.

As to `COc1ccc(C(=O)NC2C=NCS2)c(OC)c1` (stereo not drawn), the half-maximal inhibitory concentration (IC50) on PRMT5/MEP50 complex [1] turned out to be 27 µM.

Turning to `COC(=O)c1ccccc1NC(=O)CSc1nc2c(C)cccc2[nH]1`, the IC50 on PRMT5/MEP50 complex [1] is more than 100 µM.

In the case of `O=C(NC[C@H](O)CN1CCc2ccccc2C1)c1cc(NC2COC2)ncn1`, the inhibition result in series [2] and in [3] was “Active” throughout.

As to `COC(=O)c1ccccc1NC(=O)CSc1nc2cc(OC(C)C)ccc2[nH]1`, the IC50 at PRMT5/MEP50 complex [1] was determined as 2.8 µM.

Turning to `COc1ccc2[nH]c(SCC(=O)Nc3ccccc3N(C)C)nc2c1`, the IC50 at PRMT5/MEP50 complex [1] was 25 µM.

For `COC(=O)c1ccccc1NC(=O)CSc1nc2nc(OC)ccc2[nH]1`, the concentration for half-maximal inhibition (IC50) on PRMT5/MEP50 complex [1] was 8.4 µM.

Turning to `COC(=O)c1ccccc1NC(=O)CSc1nc2cc(Br)ccc2[nH]1`, the 50% inhibitory concentration (IC50) at PRMT5/MEP50 complex [1] was 0.34 µM.

For the compound `O=C(/C=C/c1ccc(-c2ccccc2[N+](=O)[O-])o1)c1ccccc1`, the concentration for half-maximal inhibition (IC50) at PRMT5/MEP50 complex [1] came to 23 µM; at PRMT5/MEP50 complex [4], 169 µM.

`COC(=O)c1ccccc1NC(=O)CSc1nc2cc(N(C)C)ccc2[nH]1`: the IC50 on PRMT5/MEP50 complex [1] worked out at 0.33 µM.

Consider `COC(=O)c1ccccc1NC(=O)CSc1nc2c(OC)cccc2[nH]1`, for which the IC50 on PRMT5/MEP50 complex [1] is more than 100 µM.

`COC(=O)c1ccncc1NC(=O)CSc1nc2cc(OC)ccc2[nH]1`: the 50% inhibitory concentration (IC50) at PRMT5/MEP50 complex [1] stood at 2.4 µM.

For the compound `COc1ccc2[nH]c(SCC(=O)Nc3ccccc3)nc2c1`, the concentration for half-maximal inhibition (IC50) on PRMT5/MEP50 complex [1] is 33 µM.

On to `COC(=O)c1ccccc1NC(=O)CSc1nc2cc(Cl)ccc2[nH]1`, for which, on PRMT5/MEP50 complex [1], the half-maximal inhibitory concentration (IC50) was 0.5 µM.

Consider `COC(=O)c1ccccc1NC(=O)CSc1nc2cc(O)ccc2[nH]1`, for which the half-maximal inhibitory concentration (IC50) at PRMT5/MEP50 complex [1] is more than 100 µM.

`COC(=O)c1ccccc1NC(=O)CSc1nc2ccccc2[nH]1`: the IC50 on PRMT5/MEP50 complex [1] was 8.1 µM; at PRMT5/MEP50 complex [4] it was 24 µM.

`COc1ccc2[nH]c(SCC(=O)Nc3ccccc3Cl)nc2c1`: on PRMT5/MEP50 complex [1], the IC50 turned out to be 47 µM.

In the case of `COC(=O)c1ccccc1NC(=O)CSc1nc2cc([N+](=O)[O-])ccc2[nH]1`, the half-maximal inhibitory concentration (IC50) on PRMT5/MEP50 complex [1] was determined as 0.83 µM.

Turning to `COC(=O)c1ccccc1NC(=O)CSc1nc2c(Cl)cccc2[nH]1`, the IC50 at PRMT5/MEP50 complex [1] was more than 100 µM.

In the case of `CCCOc1ccc2[nH]c(SCC(=O)Nc3ccccc3C(=O)OC)nc2c1`, on PRMT5/MEP50 complex [1], the half-maximal inhibitory concentration (IC50) was determined as 0.53 µM.

Turning to `Clc1ccc(CNCC2CCNCC2)cc1Cl`, at PRMT5/MEP50 complex [1], the half-maximal inhibitory concentration (IC50) was 27 µM.

Regarding `COC(=O)c1ccccc1NC(=O)CSc1nc2cc(F)ccc2[nH]1`, on PRMT5/MEP50 complex [1], the IC50 was determined as 3.3 µM.

Consider `COc1ccc2[nH]c(SCC(=O)Nc3ccccc3C)nc2c1`, for which the half-maximal inhibitory concentration (IC50) at PRMT5/MEP50 complex [1] was more than 200 µM.

Regarding `COc1ccc2[nH]c(SCC(=O)Nc3ccccc3C(=O)N(C)C)nc2c1`, the 50% inhibitory concentration (IC50) at PRMT5/MEP50 complex [1] is more than 200 µM.

With `COC(=O)c1cccc(NC(=O)CSc2nc3cc(OC)ccc3[nH]2)c1`, the IC50 on PRMT5/MEP50 complex [1] came out at 52 µM.

For `Cc1ccc(OCc2nnc3sc(-c4cccnc4)nn23)cc1`, the IC50 on PRMT5/MEP50 complex [1] is 26 µM; at PRMT5/MEP50 complex [4], more than 200 µM.

`OCCNCc1c(OCc2ccccc2F)ccc2ccccc12`: the IC50 was 18 µM on PRMT5/MEP50 complex [1] and 172 µM at PRMT5/MEP50 complex [4].

With `COC(=O)c1ccccc1NC(=O)CSc1nc2cc(N)ccc2[nH]1`, at PRMT5/MEP50 complex [1], the half-maximal inhibitory concentration (IC50) was determined as 40 µM.

`CNc1ccc2[nH]c(SCC(=O)Nc3ccccc3C(=O)OC)nc2c1`: the IC50 on PRMT5/MEP50 complex [1] is 1.6 µM.

Regarding `COc1ccc2[nH]c(SCC(=O)Nc3ccccc3C(=O)O)nc2c1`, the IC50 on PRMT5/MEP50 complex [1] is more than 100 µM.

In the case of `CCOC(=O)c1ccccc1NC(=O)CSc1nc2cc(OC)ccc2[nH]1`, on PRMT5/MEP50 complex [1], the half-maximal inhibitory concentration (IC50) is 1.9 µM.

For `COC(=O)c1ccccc1NC(=O)CSc1nc2cc(C)ccc2[nH]1`, the IC50 at PRMT5/MEP50 complex [1] worked out at 1.4 µM.

On to `CCOc1ccc2[nH]c(SCC(=O)Nc3ccccc3C(=O)OC)nc2c1`, for which the IC50 at PRMT5/MEP50 complex [1] turned out to be 0.35 µM.

Take `COc1ccc2[nH]c(SCC(=O)Nc3ccccc3OC)nc2c1`: the IC50 on PRMT5/MEP50 complex [1] came to 19 µM.

On to `COC(=O)c1ccccc1NC(=O)CSc1nc2cc(OC)ccc2[nH]1`, for which the Activity entry (in the series on HUVEC; in series [6]) was “Non-Toxic” throughout. Besides, the EC50 is 6.53 µM in the series on MV4-11 [5]; 15 to 70 µM in the series with JeKo-1; 15 to 70 µM in the series on Z-138; 80.7 µM in the series on MV4-11 [7]; 25.7 µM in the series with MV4-11 [8]; 15 to 70 µM in the series with KOPN-8. Also, the inhibition entry in series [9] is “Dose-dependent effect”. The inhibition result in series [10] and in series [11] was “Active” in each case.

`COC(=O)c1ccccc1NC(=O)CSc1nc2ccncc2[nH]1`: the concentration for half-maximal inhibition (IC50) on PRMT5/MEP50 complex [1] stood at 87 µM.

Regarding `CNC(=O)c1ccccc1NC(=O)CSc1nc2cc(OC)ccc2[nH]1`, the IC50 on PRMT5/MEP50 complex [1] was more than 200 µM.

`COc1ccc2[nH]c(SCC(=O)Nc3ccccc3C(C)=O)nc2c1`: on PRMT5/MEP50 complex [1], the IC50 amounted to 2.9 µM.
